This is an account of results in ChEMBL document CHEMBL1139315, “Search for new pharmacophores for antimalarial activity. Part II: synthesis and antimalarial activity of new 6-ureido-4-anilinoquinazolines” (Bioorg Med Chem, 2009).

Data set [1] concerns Plasmodium yoelii nigeriensis. The experiment in a line: Antimalarial activity as reduced parasitaemia against Plasmodium yoelii nigeriensis MDR infected Swiss mice (Mus musculus) at 100 mg/kg peroral dose for 4 days. The format is functional. The arrangement: scale not given: the % may be the effect or the level left. The settings on record: route oral. In short, it runs like this: (§1)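 Swiss mice (25 g, either sex), five per group, infected with 1 × 10^6 parasitized cells on day 0. Aqueous suspension given orally from day 0 to day 4; vehicle-only group as control. Parasitaemia read from tail-vein thin blood smears, reported as mean % parasitaemia on day 4 and day 7.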

The test system of data set [2] is Plasmodium falciparum. The experiment in a line: Antimalarial activity as schizonticidal activity after 48 hrs against chloroquine-sensitive Plasmodium falciparum 3D7. In kind it is functional. As to conditions: 3D7, 48 h. Summed up:
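3D7 ring stages synchronized with 5% sorbitol; 3% cell suspension at 1% parasitaemia added to duplicate wells of diluted compound (DMSO stock 5 mg/mL, diluted in RPMI). Incubated at 37 °C under CO2 for more than 40 h. Giemsa-stained thin smears counted by light microscopy; MIC = lowest concentration giving 100% inhibition of schizont maturation against untreated control.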

The next data set deals with Mus musculus. The data set is described as follows: Toxicity against Plasmodium yoelii nigeriensis MDR infected Swiss mice (Mus musculus) assessed as death at 100 mg/kg, perorally. The format is organism-based. The settings on record: in vivo, po. Further details: dose 100 mg/kg, route oral.
Data set [3] is described as follows: Selectivity index, ratio of CC50 for african green monkey (Cercopithecus aethiops) Vero C1008 cells to IC50 for chloroquine-sensitive Plasmodium falciparum 3D7. In kind it is functional. Summed up: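 Vero C1008 cells exposed to serially diluted compound, highest 100 µg/mL, for 72 h; MTT read-out; CC50 = concentration killing 50% of cells. SI = CC50/IC50, with IC50 from the SYBR Green I assay on 3D7.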

The subject of data set [4] is Plasmodium falciparum. The data set is described as follows: Antimalarial activity after 72 hrs against chloroquine-sensitive Plasmodium falciparum 3D7 infected erythrocytes by MSF assay. As to conditions: 3D7, 72 h. The format is functional, organism-based. Summed up: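 P. falciparum 3D7 kept in RPMI with gentamicin 40 µg/mL, Fungizone 0.25 µg/mL and 10% FBS (pH 7.2) at 37 °C under CO2. Twofold serial dilutions over seven concentrations, top 10–500 ng/mL, duplicate wells; 2.5% haematocrit, 0.5% parasitaemia; 72 h. SYBR Green I in lysis buffer (Tris pH 7.5, EDTA, saponin, Triton X-100), 1 h at room temperature, fluorescence read; IC50 by logit regression.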

In data set [5] the test system is Plasmodium yoelii nigeriensis. The experiment in a line: (§2) Antimalarial activity as reduced parasitaemia against Plasmodium yoelii nigeriensis MDR infected Swiss mice (Mus musculus) at 100 mg/kg peroral dose […]. In kind it is functional. The arrangement: scale not given: the % may be the effect or the level left. The settings on record: route oral. In short, it runs like this:
as §1

The test system of data set [6] is Plasmodium yoelii nigeriensis. Described as §2. The format is functional. The arrangement: scale not given: the % may be the effect or the level left. As to conditions: route oral. In short, it runs like this:
as §1
This is another data set of the same source.

Values after ≈ are worked out from the molar mass of the structure shown.

As to `O=C(Nc1ccc(Br)cc1)Nc1ccc2ncnc(Nc3cccc(C(F)(F)F)c3)c2c1`, the Activity in data set [1] is 50.4%; in the data set with Mus musculus, “Toxic”. In the data set with Plasmodium falciparum [2], this compound came in with an MIC of 2 µg/mL (≈ 3.98 µM).

In the case of `COc1ccc(Nc2ncnc3ccc(NC(=O)Nc4ccc(Cl)c(C(F)(F)F)c4)cc23)cc1OC`, the “Ratio CC50/IC50” value in data set [3] came out at 345.8. The figures for the Activity in data set [1], in data set [5] and in data set [6] were 0%, 99% and 0.49%, respectively. Moreover, in the data set on Plasmodium falciparum [4], 0.0182 µg/mL (≈ 0.0351 µM) corresponded to half-maximal inhibition (IC50). In the data set with Plasmodium falciparum [2], this compound yielded a minimal inhibitory concentration (MIC) of 0.25 µg/mL (≈ 0.483 µM).

Consider `O=C(Nc1ccc(Cl)cc1)Nc1ccc2ncnc(Nc3cccc(F)c3)c2c1`, for which the values for the Activity in data set [1], in data set [5] and in data set [6] were 0%, 99% and 0.03%, respectively. The compound further yielded a minimal inhibitory concentration (MIC) in the data set with Plasmodium falciparum [2] of 0.5 µg/mL (≈ 1.23 µM).

By MIC is commonly meant the least concentration at which growth counts as inhibited. For orientation: IC50 means the concentration needed to halve the response being measured.
